Results on five compounds are retold here after ChEMBL document CHEMBL3425427, “Pyrido[4,3-e][1,2,4]triazolo[4,3-a]pyrazines as Selective, Brain Penetrant Phosphodiesterase 2 (PDE2) Inhibitors” (ACS Med Chem Lett, 2015).

The source made the active and inactive calls. The calls are words filed in the database; no cut-off is given here.

Data set [1] addresses T1, cAMP and cAMP-inhibited cGMP 3',5'-cyclic phosphodiesterase 10A (Rattus norvegicus, UniProt Q9QYJ6).
T1 sequence (Q9QYJ6 whole entry): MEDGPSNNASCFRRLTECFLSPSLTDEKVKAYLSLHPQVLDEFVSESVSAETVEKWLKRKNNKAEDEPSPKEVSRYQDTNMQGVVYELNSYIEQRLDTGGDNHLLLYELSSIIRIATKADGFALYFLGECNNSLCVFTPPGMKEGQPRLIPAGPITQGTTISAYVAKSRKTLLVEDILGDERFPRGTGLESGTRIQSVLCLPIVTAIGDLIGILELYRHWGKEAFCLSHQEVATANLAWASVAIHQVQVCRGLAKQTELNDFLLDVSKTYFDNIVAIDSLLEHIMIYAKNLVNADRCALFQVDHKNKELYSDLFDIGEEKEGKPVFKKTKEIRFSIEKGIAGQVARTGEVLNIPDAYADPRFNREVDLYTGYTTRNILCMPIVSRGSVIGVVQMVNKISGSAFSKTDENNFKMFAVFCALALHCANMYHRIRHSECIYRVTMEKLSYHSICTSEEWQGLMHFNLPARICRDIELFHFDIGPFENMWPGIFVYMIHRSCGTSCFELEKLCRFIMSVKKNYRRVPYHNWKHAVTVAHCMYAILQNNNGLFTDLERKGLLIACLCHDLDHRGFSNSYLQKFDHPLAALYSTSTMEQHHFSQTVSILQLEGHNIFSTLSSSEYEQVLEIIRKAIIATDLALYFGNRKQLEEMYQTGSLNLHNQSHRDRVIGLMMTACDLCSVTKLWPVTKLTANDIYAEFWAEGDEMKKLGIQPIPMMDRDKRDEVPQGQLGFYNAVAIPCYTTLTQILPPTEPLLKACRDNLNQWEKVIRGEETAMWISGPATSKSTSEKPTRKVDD
Description: Inhibition of 6-His-tagged rat recombinant PDE10A expressed in Sf9 cells using [3H]cAMP incubated for 60 mins by scintillation proximity assay.

A short description of data set [2]: Drug metabolism in human liver microsomes at 1 uM incubated for 15 mins at 37 degC. The class given is ADME. To be noted: read-out: Drug metabolism. A digest of the protocol: (§1)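 Compound at 1 μM incubated 15 min at 37 °C with human or rat liver microsomes; read-out is percent metabolized.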
Data set [3] in a line: Drug metabolism in rat liver microsomes at 1 uM incubated for 15 mins at 37 degC. To be noted: read-out: Drug metabolism. The data set is classed as ADME. Put shortly: as §1
For data set [4], the system named is Rattus norvegicus. Description: In vivo PDE2 occupancy in Wistar rat assessed as inhibition of specific binding of [3H]-4-((1-(5-butoxypyridin-3-yl)-4-methyl-[1,2,4]triazolo[4,3-a]quinoxalin-8-yl)methyl)morpholine radiotracer up to 10 mg/kg, po and pre-treated with 2.5 mg/kg, sc PDE10 inhibitor MP10. The class given is functional, organism-based.
Data set [5] can be described thus: Unbound fraction in Sprague-Dawley rat brain homogenates at 10 mg/kg, sc after 5 hrs at 37 degC by rapid equilibrium dialysis. The class given is ADME, organism-based. More on the design: dose 10 mg/kg, route subcutaneous. To be noted: brain homogenate. A digest of the protocol: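 Unbound fraction measured in rat brain homogenate by rapid equilibrium dialysis, 5 h incubation at 37 °C.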

Data set [6] in a line: Ratio of drug level in brain to plasma of Sprague-Dawley rat at 10 mg/kg, sc after 1 hr. The class given is ADME, organism-based. Also on record: dose 10 mg/kg, route subcutaneous. The note with it: read-out: BPR. A digest of the protocol:
(§2)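 Fed male Sprague-Dawley rats, n = 2 per time point, given 10 mg/kg s.c. in 20% HPβCD at pH 3.5−4. Brain and plasma levels taken 1 h after dosing; brain-to-plasma ratio computed from these.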

Data set [7] concerns Rattus norvegicus. Description: In vivo PDE2 occupancy in Wistar rat assessed as inhibition of specific binding of [3H]-4-((1-(5-butoxypyridin-3-yl)-4-methyl-[1,2,4]triazolo[4,3-a]quinoxalin-8-yl)methyl)morpholine radiotracer and pre-treated with 2.5 mg/kg, sc PDE10 inhibitor MP10. The data set is classed as functional. To be noted: route subcutaneous.
Data set [8] in a line: Drug level in Sprague-Dawley rat brain homogenates at 10 mg/kg, sc after 1 hr. The class given is ADME, organism-based. More on the design: dose 10 mg/kg, route subcutaneous. The note with it: read-out: Drug uptake. A digest of the protocol: as §2

Take `Cc1nc2ccncc2n2c(-c3cc(OC(F)(F)F)ccc3Cl)nnc12`: the IC50 in data set [1] came out at 8.91 µM. Also, the values for the metabolised at 0.25 h, 1 µM in data set [2] and in data set [3] were 3% and 11%, respectively.
Turning to `Cc1nc2ccncc2n2c(-c3cc(COCC(F)(F)F)ccc3Cl)nnc12`, the outcome with Rattus norvegicus [4] was inactive. Also, in data set [5], the fraction unbound at 5 h is 0.1. The Kp at 1 h in data set [6] was found to be 1.1. The ED50 in the data set on Rattus norvegicus [7] was 3.6 mg/kg. Moreover, the metabolised at 0.25 h, 1 µM was determined as 12% in data set [2] and 77% in data set [3]. In data set [8], the concentration at 1 h stood at 370 ng/g.
As to `CCCOCc1ccc(Cl)c(-c2nnc3c(C)nc4ccncc4n23)c1`, in data set [5], the fraction unbound at 5 h turned out to be 0.1. In addition, the IC50 in data set [1] was 3.89 µM. Further, in data set [6], the Kp at 1 h stood at 0.98. The figures for the metabolised at 0.25 h, 1 µM in data set [2] and in data set [3] were 78% and 98%, respectively. Also, the concentration at 1 h in data set [8] was determined as 895 ng/g.
As for `COCCOc1ccc(Cl)c(-c2nnc3c(C)nc4ccncc4n23)c1`, the fraction unbound at 5 h in data set [5] was 0.17. The IC50 in data set [1] turned out to be 9.12 µM. Moreover, the Kp at 1 h in data set [6] amounted to 0.44. The metabolised at 0.25 h, 1 µM in data set [2] was 5%; in data set [3], 18%. The concentration at 1 h in data set [8] amounted to 801 ng/g.
As for `CCCCOc1ccc(Cl)c(-c2nnc3c(C)nc4ccncc4n23)c1`, in data set [5], the fraction unbound at 5 h worked out at 0.026. The Kp at 1 h in data set [6] came out at 0.69. In addition, the metabolised at 0.25 h, 1 µM was determined as 34% in data set [2] and 98% in data set [3]. For the same compound, the concentration at 1 h in data set [8] stood at 807 ng/g.
